Laboratory results taken from ChEMBL document CHEMBL1142725, “Synthesis and discovery of pyrazine-pyridine biheteroaryl as a novel series of potent vascular endothelial growth factor receptor-2 inhibitors” (J Med Chem, 2005).

Columns and labels:
[1] = target: Vascular endothelial growth factor receptor 2 (Homo sapiens, UniProt P35968); assay: Inhibition of human vascular endothelial growth factor receptor 2
[2] = target: Cyclin-dependent kinase 1 (Homo sapiens, UniProt P06493); assay: Inhibition of human cyclin-dependent kinase 1
Cyclin-dependent kinase 1, sequence (P06493 whole entry): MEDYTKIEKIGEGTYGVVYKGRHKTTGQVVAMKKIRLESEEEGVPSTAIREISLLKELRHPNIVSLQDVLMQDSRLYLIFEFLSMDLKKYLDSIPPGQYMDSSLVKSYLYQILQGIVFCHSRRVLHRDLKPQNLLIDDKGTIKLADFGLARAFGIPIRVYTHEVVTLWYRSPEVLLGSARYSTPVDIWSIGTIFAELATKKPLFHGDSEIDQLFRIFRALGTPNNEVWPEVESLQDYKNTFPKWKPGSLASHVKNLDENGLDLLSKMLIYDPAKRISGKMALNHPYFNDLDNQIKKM

HeLa = assay: Inhibitory concentration against Proliferation of HeLa cells (cervical adenocarcinoma); assay type: functional, cell-based; conditions: Homo sapiens
Procedure, shortened: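 HeLa cells grown in MEM with 0.1 mM nonessential amino acids, 1 mM pyruvate, 2 mM L-glutamine and 10% FCS at 37 °C, 5% CO2. Seeded in scintillating microplates in complete medium and incubated 24 h. Compound added for 24 h, then 0.2 µCi methyl-[14C]thymidine per well for a further 24 h.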

[3] = target: cAMP-dependent protein kinase (PKA) (Homo sapiens, UniProt P22694+P17612+P22612); assay: Inhibition of protein kinase A; assay type: protein assay
Casein kinase II = Casein kinase II (Homo sapiens, UniProt P19784+P67870+P68400); assay: Inhibition of casein kinase II; assay type: protein-complex assay
Casein kinase II, sequence (P67870 whole entry): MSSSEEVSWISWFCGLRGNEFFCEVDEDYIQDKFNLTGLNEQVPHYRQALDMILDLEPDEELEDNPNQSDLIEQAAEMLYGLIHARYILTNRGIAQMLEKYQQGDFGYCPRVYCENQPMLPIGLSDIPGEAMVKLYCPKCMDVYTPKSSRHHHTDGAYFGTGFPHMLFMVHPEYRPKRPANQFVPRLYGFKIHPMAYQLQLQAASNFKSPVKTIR
Casein kinase II, sequence (P68400 whole entry): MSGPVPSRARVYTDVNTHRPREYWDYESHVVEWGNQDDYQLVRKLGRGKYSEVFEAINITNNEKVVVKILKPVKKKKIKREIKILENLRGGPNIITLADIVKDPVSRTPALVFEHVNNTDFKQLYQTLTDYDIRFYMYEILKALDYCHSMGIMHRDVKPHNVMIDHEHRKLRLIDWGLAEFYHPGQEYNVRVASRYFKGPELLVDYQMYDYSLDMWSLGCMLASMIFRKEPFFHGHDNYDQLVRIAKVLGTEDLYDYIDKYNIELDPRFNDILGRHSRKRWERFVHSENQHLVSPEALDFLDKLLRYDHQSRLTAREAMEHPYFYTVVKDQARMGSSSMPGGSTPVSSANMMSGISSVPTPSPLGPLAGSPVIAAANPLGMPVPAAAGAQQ
Casein kinase II, sequence (P19784 whole entry): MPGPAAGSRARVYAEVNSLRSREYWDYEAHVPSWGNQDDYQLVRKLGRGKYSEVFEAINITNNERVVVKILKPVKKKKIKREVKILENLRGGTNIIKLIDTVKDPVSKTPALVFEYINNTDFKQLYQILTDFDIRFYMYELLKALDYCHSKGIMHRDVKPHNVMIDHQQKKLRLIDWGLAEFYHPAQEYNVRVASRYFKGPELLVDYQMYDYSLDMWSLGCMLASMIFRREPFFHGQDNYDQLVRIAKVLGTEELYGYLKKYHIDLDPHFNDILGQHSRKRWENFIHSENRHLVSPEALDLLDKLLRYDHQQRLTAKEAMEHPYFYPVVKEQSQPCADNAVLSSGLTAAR

[4] = target: Fibroblast growth factor receptor 2 (Homo sapiens, UniProt P21802); assay: Inhibition of fibroblast growth factor receptor 2
Fibroblast growth factor receptor 2, sequence (P21802 whole entry): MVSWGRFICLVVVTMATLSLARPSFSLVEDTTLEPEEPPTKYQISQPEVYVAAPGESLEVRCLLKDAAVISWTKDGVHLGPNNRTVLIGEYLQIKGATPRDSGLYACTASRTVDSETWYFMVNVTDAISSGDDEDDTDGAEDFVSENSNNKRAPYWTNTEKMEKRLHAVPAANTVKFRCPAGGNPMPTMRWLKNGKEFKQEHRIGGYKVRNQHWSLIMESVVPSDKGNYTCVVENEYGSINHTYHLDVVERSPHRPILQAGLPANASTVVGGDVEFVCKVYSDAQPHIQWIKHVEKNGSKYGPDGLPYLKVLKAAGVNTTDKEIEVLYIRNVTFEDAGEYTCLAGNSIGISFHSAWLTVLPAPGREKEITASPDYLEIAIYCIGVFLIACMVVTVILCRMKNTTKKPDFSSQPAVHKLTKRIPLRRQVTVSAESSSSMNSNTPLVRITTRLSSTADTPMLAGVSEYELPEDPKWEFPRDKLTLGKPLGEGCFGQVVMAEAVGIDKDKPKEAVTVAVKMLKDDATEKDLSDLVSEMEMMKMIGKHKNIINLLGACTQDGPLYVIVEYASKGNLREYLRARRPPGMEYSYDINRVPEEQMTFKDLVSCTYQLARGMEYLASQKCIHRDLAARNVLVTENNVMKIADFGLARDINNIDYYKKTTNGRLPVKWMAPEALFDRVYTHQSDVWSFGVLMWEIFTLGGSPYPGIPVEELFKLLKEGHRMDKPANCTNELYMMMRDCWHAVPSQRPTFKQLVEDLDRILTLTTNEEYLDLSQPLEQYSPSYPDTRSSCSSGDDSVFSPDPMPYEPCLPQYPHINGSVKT

[5] = target: Protein kinase C beta type (Homo sapiens, UniProt P05771); assay: Inhibition of protein kinase C beta 2
Protein kinase C beta type, sequence (P05771 whole entry): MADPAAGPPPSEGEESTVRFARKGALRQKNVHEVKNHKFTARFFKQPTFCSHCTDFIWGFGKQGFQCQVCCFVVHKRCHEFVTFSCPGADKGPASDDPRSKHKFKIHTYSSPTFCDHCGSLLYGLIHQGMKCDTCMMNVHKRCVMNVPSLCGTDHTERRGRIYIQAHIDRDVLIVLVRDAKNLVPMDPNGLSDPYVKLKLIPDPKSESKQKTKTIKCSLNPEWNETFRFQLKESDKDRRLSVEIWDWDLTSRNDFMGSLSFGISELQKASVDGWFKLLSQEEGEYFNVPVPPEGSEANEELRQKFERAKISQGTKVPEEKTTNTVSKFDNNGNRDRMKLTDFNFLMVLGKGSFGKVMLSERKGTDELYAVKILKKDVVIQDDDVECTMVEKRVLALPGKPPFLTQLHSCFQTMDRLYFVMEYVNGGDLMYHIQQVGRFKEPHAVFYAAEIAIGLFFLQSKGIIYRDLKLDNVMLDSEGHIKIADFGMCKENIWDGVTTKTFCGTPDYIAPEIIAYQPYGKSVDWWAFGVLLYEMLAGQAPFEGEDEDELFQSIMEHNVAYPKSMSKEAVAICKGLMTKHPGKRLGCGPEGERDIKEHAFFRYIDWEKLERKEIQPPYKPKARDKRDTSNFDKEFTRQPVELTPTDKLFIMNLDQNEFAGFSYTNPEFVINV

[6] = target: Vascular endothelial growth factor receptor (Homo sapiens, UniProt P17948+P35916+P35968); assay: Inhibition of VEGF-stimulated human umbilical vein endothelial cell proliferation; assay type: functional, cell-based
Procedure, shortened: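 HUVEC trypsinized and seeded in F-12K with 0.2% heat-inactivated FBS, stimulated with 2 ng/well VEGF with or without compound. BrdU added 24 h after VEGF, then incubated another 20-24 h. Incorporation read by BrdU cell-proliferation ELISA.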

[7] = target: Cyclin-dependent kinase 4 (Homo sapiens, UniProt P11802); assay: Inhibition of cyclin-dependent kinase 4
Cyclin-dependent kinase 4, sequence (P11802 whole entry): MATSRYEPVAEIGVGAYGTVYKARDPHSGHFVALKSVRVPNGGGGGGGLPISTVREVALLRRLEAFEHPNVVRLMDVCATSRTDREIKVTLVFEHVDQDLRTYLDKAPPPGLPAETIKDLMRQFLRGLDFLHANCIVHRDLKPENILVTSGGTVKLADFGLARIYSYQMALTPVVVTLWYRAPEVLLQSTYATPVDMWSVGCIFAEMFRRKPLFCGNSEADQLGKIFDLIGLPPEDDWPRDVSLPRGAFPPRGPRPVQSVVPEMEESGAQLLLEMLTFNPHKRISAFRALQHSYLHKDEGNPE

[8] = target: Mitogen-activated protein kinase 1 (Homo sapiens, UniProt P28482); assay: Inhibition of mitogen activated protein kinase (ERK2)
Mitogen-activated protein kinase 1, sequence (P28482 whole entry): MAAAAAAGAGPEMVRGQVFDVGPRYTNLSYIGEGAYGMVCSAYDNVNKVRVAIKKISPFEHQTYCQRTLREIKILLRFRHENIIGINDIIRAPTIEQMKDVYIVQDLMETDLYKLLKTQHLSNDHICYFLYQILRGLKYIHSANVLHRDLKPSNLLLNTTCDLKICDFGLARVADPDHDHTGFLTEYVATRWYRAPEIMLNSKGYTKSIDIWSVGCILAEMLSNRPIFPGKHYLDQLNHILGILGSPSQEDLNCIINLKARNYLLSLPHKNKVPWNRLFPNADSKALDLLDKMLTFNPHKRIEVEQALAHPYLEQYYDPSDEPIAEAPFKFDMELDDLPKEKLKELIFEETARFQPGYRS

[9] = target: Protein kinase C gamma type (Homo sapiens, UniProt P05129); assay: Inhibition of protein kinase C gamma

Vascular endothelial growth factor receptor 2, sequence (P35968 whole entry): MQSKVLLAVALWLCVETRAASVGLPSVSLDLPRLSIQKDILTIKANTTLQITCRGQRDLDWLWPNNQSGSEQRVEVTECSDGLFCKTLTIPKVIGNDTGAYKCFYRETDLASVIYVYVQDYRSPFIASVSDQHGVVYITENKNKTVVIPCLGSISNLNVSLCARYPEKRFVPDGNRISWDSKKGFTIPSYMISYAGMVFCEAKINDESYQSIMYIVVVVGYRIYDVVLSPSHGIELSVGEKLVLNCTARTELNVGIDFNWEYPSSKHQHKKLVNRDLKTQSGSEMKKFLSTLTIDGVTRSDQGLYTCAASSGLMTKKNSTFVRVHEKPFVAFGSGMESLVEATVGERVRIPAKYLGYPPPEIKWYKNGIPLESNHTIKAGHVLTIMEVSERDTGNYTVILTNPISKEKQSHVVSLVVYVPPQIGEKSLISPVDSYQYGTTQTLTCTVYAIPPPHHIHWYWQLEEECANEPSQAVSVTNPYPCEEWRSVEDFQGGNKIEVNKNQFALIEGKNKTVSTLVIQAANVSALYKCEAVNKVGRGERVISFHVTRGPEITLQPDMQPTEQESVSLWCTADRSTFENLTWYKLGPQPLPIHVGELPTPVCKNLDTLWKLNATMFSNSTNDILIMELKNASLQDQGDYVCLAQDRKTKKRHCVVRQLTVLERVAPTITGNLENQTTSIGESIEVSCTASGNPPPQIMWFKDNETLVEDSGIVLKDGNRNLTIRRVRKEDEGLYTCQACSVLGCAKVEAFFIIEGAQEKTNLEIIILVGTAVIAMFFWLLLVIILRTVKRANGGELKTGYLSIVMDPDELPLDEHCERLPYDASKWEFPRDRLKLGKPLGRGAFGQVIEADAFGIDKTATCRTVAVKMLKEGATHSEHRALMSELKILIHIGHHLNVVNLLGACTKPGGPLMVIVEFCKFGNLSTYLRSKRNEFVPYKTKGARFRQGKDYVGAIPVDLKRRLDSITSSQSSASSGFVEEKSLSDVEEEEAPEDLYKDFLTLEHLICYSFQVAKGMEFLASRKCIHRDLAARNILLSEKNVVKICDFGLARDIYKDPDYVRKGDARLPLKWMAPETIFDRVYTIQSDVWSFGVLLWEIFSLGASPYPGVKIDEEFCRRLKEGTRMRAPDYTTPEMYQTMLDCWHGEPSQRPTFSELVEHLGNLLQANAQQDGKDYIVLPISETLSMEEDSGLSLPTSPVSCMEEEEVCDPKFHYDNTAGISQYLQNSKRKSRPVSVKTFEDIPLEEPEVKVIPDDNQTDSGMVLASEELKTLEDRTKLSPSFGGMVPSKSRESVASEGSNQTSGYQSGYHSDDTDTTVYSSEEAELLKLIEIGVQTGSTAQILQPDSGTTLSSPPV

| Compound | IC50 [1] [nM] | IC50 [2] [nM] | further results |
| --- | --- | --- | --- |
| OCCCNc1cccc(-c2cncc(Nc3cccc(Cl)c3)n2)n1 | > 10000 | > 10000 |  |
| OCCCNc1cc(-c2cncc(Nc3cccc(Cl)c3)n2)ccn1 | 500 | 500 |  |
| OCCCNc1cncc(-c2ncc(Nc3cccc(Cl)c3)cn2)c1 | > 10000 | > 10000 |  |
| OCCCNc1cncc(-c2cncc(Nc3cccc(Cl)c3)n2)c1 | 84 |  | IC50 (HeLa): > 10000 nM; IC50 [3]: > 10000 nM; IC50 (Casein kinase II): > 10000 nM; IC50 [4]: 210 nM; IC50 [5]: > 10000 nM; IC50 [6]: 5 nM; IC50 [7]: > 10000 nM; IC50 [8]: > 10000 nM; IC50 [9]: > 10000 nM |
| OCCCNc1ccc(-c2cncc(Nc3cccc(Cl)c3)n2)nc1 | > 10000 | > 10000 |  |
| OCCCNc1cnccc1-c1cncc(Nc2cccc(Cl)c2)n1 | 761 | 2220 |  |
| OCCCNc1cncc(-c2cncc(Nc3cccc(Cl)c3)n2)n1 | 497 | > 10000 |  |
| OCCCNc1cc(-c2ccnc(Nc3cccc(Cl)c3)n2)ccn1 |  | 17 |  |
| OCCCNc1cncc(-c2cc(Nc3cccc(Cl)c3)ncn2)c1 | > 10000 | 2400 |  |
| OCCCNc1ncc(-c2cncc(Nc3cccc(Cl)c3)n2)s1 | 708 | 8080 |  |
| OCCCNc1ncc(-c2cncc(Nc3cccc(Cl)c3)n2)o1 | 2110 | > 10000 |  |
| OCCCNc1cncc(-c2cnc(Nc3cccc(Cl)c3)cn2)c1 | > 10000 | > 10000 |  |
| OCCCNc1ccc(-c2ncncc2Nc2cccc(Cl)c2)cn1 | > 10000 | > 10000 |  |
